Source: PubChem (several laboratories)
STEP inh – STEP phosphatase inhibitors, primary screen, biochemical, fluorescence intensity, uHTS | Tyrosine-protein phosphatase non-receptor type 5 (Homo sapiens), P54829 | recombinant STEP, OMFP fluorogenic substrate | inhibition, % at 20 µM | actives 0.25% (n = 360,000);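 active means inhibition at 20 µM, scaled per plate between control wells, above about 37%, limit read from the data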
Target sequence (P54829 whole entry, looked up): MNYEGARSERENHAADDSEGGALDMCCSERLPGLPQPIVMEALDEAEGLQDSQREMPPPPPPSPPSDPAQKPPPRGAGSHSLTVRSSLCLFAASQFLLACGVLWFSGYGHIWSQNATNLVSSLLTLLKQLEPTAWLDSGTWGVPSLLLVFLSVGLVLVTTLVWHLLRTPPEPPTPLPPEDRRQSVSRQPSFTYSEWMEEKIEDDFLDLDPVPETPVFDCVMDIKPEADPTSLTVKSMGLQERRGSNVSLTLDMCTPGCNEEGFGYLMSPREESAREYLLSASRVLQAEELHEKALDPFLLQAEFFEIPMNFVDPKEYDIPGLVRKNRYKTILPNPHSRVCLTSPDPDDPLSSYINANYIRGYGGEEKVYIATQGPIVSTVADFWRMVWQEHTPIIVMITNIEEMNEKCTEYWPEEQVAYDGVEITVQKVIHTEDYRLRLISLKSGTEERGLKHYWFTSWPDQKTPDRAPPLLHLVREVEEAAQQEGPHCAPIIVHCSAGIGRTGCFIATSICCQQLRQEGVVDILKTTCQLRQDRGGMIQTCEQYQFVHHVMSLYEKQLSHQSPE
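material = STEP tyrosine phosphatase | reagent = fluorogenic phosphatase substrate OMFP at 25 µM final | doses = single compound dose of 20 µM, 1% DMSO final | schedule = 20 min reaction, room temperature, in the dark | measured by = fluorescence, 480/540 nm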
NadD inh – inhibitors of S. aureus NadD, primary screen, biochemical, colorimetric, uHTS. Nicotinate-nucleotide adenylyltransferase NadD (Staphylococcus aureus N315). purified NadD enzyme, colorimetric absorbance read-out. inhibition, % at 20 µM. actives 0.78% (n = 360,000). AID 602399, 2012; in the data active means inhibition above about 26%
rCAG binder – binders of r(CAG) RNA repeats, primary screen, biochemical, fluorescence | inhibition, % at 3 µM | actives 1.3% (n = 370,000) | r(CAG) RNA repeat, TO-PRO-1 dye displacement fluorescence;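 active means inhibition above the plate cutoff, the mean of all test compounds on that plate plus 3 SD, cut at about 35% in these data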;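 further: higher means more dye released from RNA so lower well fluorescence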
Scp1 inh – Scp-1 phosphatase inhibitors, primary screen, biochemical, colorimetric, uHTS. Carboxy-terminal domain RNA polymerase II polypeptide A small phosphatase 1 (Homo …. Recombinant Scp1, phosphopeptide, malachite green phosphate absorbance. inhibition, % at 20 µM. actives 0.88% (n = 340,000);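 active means inhibition above about 50% at 20 µM, limit read from the data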
Target sequence (Q9GZU7 76-261 limits assumed): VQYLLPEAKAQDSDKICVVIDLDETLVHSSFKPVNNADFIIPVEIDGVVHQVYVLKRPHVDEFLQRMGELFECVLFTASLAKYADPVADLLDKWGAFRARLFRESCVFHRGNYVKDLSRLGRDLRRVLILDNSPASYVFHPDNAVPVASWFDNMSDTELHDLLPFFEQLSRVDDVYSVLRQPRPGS
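assay system = SCP-1 phosphatase catalytic domain, residues 76-261 | buffer or medium = 50 mM Tris acetate pH 5.5, 0.005% Tween-20, 10 mM MgCl2 | incubation = enzyme reaction 45 min at room temperature, colour 5 min, stabilisation 30 min | signal = Phosphate-binding colour reagent, absorbance read at 630 nm | measure = % inhibition at 20 µM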
LMPTP inh – LMPTP phosphatase inhibitors, primary screen, biochemical, fluorescence intensity, uHTS. recombinant LMPTP-A, OMFP fluorogenic substrate. inhibition, % at 20 µM. actives 0.22% (n = 360,000). AID 651560, 2012. Low molecular weight phosphotyrosine protein phosphatase (Homo sapiens), P24666;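 active means compounds that cut the enzyme signal by at least half of the control window in the single-dose screen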
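material = LMPTP-A | quantity = 0.625 nM enzyme | reagent = OMFP substrate, 400 µM final | buffer or medium = Bis-Tris pH 6.0, DTT, detergent | detection = endpoint fluorescence intensity from OMFP dephosphorylation | dosing = single 20 µM dose | read-out basis = % inhibition relative to no-enzyme and uninhibited control wells | control set = no-enzyme and uninhibited controls | timing = 50 min at room temperature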
Scp1 confirm – Scp-1 phosphatase inhibitors, retest, confirmation, biochemical, colorimetric, single concentration; actives 61% (n = 2,500); inhibition, % at 20 µM; shares compounds with Scp1 inh; recombinant SCP-1 catalytic domain, phosphate release, malachite green absorbance; AID 540281, 2011
Scp-1 MG ctr – colorimetric readout interference by compounds, confirmation, artefact control for Scp-1 inhibitor project, biochemical, single concentration. shares compounds with Scp1 inh. Colorimetric interference counterscreen, malachite green absorbance 630 nm. apparent inhibition (interference), % at 20 µM. 2,500 tested, under 10 active. AID 540313, 2011;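 further: compounds added after enzyme reaction finished so only phosphate colour detection is probed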
Scp-1 Tm shift – Scp-1 binding by thermal shift, confirmation, orthogonal assay for Scp-1 inhibitor project, biophysical, differential scanning fluorimetry | thermal shift relative to vanadate control, % at 40 µM | shares compounds with Scp1 inh | actives 25% (n = 1,500) | Recombinant SCP1, Sypro Orange thermal shift Tm;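 active means substances whose mean melting-temperature shift, as a percentage of the reference inhibitor's shift, reaches about 5.3%, limit read from the data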
Of the large screens only hits and unclear results are named; the others gave an inactive call (follow-up assays come after a bar, where shown). Compounds with a hit are over-represented: about 2.6% of the library has one in this group of screens.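 How the source made its calls, unless noted: active means inhibition of at least 30% at 20 µM; inactive means the rest.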

CSCC[C@H](NC(=O)c1cccc(S(=O)(=O)N2CCCCC2)c1)c1nc2ccccc2[nH]1	Scp1 inh 59 | Scp1 confirm inactive | Scp-1 MG ctr inactive
COc1ccc(-c2cc(=O)c3cccc(CC(=O)O)c3o2)cc1	none (no result: STEP inh, NadD inh, Scp1 inh, LMPTP inh)
C=CCn1cnc2c(c1=O)c1nc3ccccc3nc1n2/N=C/c1cccc(OC)c1OC	Scp1 inh 96 | Scp1 confirm 62 | Scp-1 MG ctr inactive | Scp-1 Tm shift inactive
CCOC(=O)CC[C@H]1CC[C@]2(CCCN(C(=O)C(C)(C)C)C2)O1	none (no result: STEP inh, NadD inh, Scp1 inh, LMPTP inh)
O=C(Cn1c(=O)oc2cc(S(=O)(=O)N3CCCC3)ccc21)N1CCN(c2ccccc2)CC1	Scp1 inh 69 | Scp1 confirm inactive | Scp-1 MG ctr inactive
COc1ccc2c(c1)N(C)/C(=C/c1cccc[n+]1C)S2	none
C[C@@H]1CN([C@@H](C)CO)C(=O)CCCn2nncc2CO[C@H]1CN(C)CC1CC1	none (no result: STEP inh, NadD inh, Scp1 inh, LMPTP inh)
CCc1cc(C(=O)OC)c(NC(=O)CCC(=O)O)s1	Scp1 inh 62 | Scp1 confirm inactive | Scp-1 MG ctr inactive
COc1ccc(CC(=O)Nc2ccccc2N2CCCC2)cc1OC	none
COc1ccc(NS(=O)(=O)c2ccc(O)c(C(=O)OCC(=O)N3CCCCC3)c2)cc1	none
Cc1ccc(OCC(=O)N(C)CC(=O)NCc2ccco2)c(Br)c1	Scp1 inh 70 | Scp1 confirm 75 | Scp-1 MG ctr inactive | Scp-1 Tm shift inactive
COc1ccc(C(=O)Nc2ccc3c(c2)C(=O)c2ccccc2C3=O)cc1OC	STEP inh 55, Scp1 inh 66 | Scp1 confirm inactive | Scp-1 MG ctr inactive
O=C(COC(=O)c1cc(-c2cccs2)nc2ccccc12)NCc1ccco1	NadD inh 52, Scp1 inh 56 | Scp1 confirm 56 | Scp-1 MG ctr inactive | Scp-1 Tm shift 7.0
CC1(C)CC[C@]2(C(=O)O)CC[C@]3(C)C(=CCC4[C@@]5(C)CC[C@H](O)C(C)(C)C5CC[C@]43C)C2C1 (stereo partly drawn)	Scp1 inh 56 (no result: STEP inh) | Scp1 confirm inactive | Scp-1 MG ctr inactive
O=C(COC(=O)/C=C/c1ccco1)NCc1ccco1	Scp1 inh 72 | Scp1 confirm 82 | Scp-1 MG ctr inactive | Scp-1 Tm shift inactive
O=C(N/N=C/c1ccncc1)C1CC1(c1ccccc1)c1ccccc1 (stereo not drawn)	none
[O-][n+]1cccc2cccc(O)c21	none
COc1cc(/C=C(\C#N)C(=O)Nc2ccccn2)ccc1O	none
O=C(O)c1cccc(N2C(=O)C3CC=C(Cl)CC3C2=O)c1 (stereo not drawn)	Scp1 inh 109 | Scp1 confirm 57 | Scp-1 MG ctr inactive | Scp-1 Tm shift inactive
COc1ccc(-c2c(-c3ccccc3OC)sc3ccccc23)cc1C=O	Scp1 inh 50 | Scp1 confirm inactive | Scp-1 MG ctr inactive
CCC1=Nc2cc(C(=O)NCCCOC(C)C)ccc2Sc2ccccc21	Scp1 inh 63 | Scp1 confirm inactive | Scp-1 MG ctr inactive
C=C(C)C(=O)Nc1cccc(C2=NOC3(C2)C[C@@H](C(N)=O)N(C(=O)CCCCC)C3)c1 (stereo partly drawn)	Scp1 inh 82.8 (no result: STEP inh, NadD inh, LMPTP inh) | Scp1 confirm 68.8 | Scp-1 MG ctr inactive | Scp-1 Tm shift inactive
CCN(CC)S(=O)(=O)c1ccc(O)c(C(=O)OCC(=O)N2CCCC2)c1	Scp1 inh 53 | Scp1 confirm inactive | Scp-1 MG ctr inactive
COc1ccc(NC(=O)N(C)C[C@H]2Oc3ccc(NS(=O)(=O)c4c(C)noc4C)cc3C(=O)N([C@H](C)CO)C[C@@H]2C)cc1	Scp1 inh 58 | Scp1 confirm inactive | Scp-1 MG ctr inactive
CC(C)c1cc(C(C)C)c(S(=O)(=O)NCC(=O)N2CCN(c3ncccn3)CC2)c(C(C)C)c1	none (no result: STEP inh, NadD inh, Scp1 inh, LMPTP inh)
CC(CCN1CCC(C(O)(c2ccccc2)c2ccccc2)CC1)Oc1cccc(F)c1 (stereo not drawn)	none (no result: STEP inh, NadD inh, Scp1 inh, LMPTP inh)
C[N+]1(CC2COC3(CCCCC3)O2)CCCC1 (stereo not drawn)	Scp1 inh 61.4 | Scp1 confirm inactive | Scp-1 MG ctr inactive
Cc1ccc(N2C(=O)C3C4C=CC(C4)C3C2=O)cc1C (stereo not drawn)	none
CCN(CC)C(=O)CC[C@@H]1CC[C@]2(CCCN(C(=O)C(C)(C)C)C2)O1	none (no result: STEP inh, NadD inh, Scp1 inh, LMPTP inh)
O=C(NCC1CCCO1)c1cc(-c2ccccc2F)no1 (stereo not drawn)	Scp1 inh 52 | Scp1 confirm inactive | Scp-1 MG ctr inactive
COc1ccc2nc(Nc3ccc4c(c3)OCO4)sc2c1	none
Cc1ccc(C(=O)Oc2ccc(C(=O)COC(=O)C3CC(=O)N(Cc4ccco4)C3)cc2)cc1 (stereo not drawn)	Scp1 inh 60.5 (no result: rCAG binder) | Scp1 confirm 47.8 | Scp-1 MG ctr inactive | Scp-1 Tm shift inactive
COc1ccc(-c2[nH]ncc2CN2CCN(c3ccccn3)CC2)c(OC)c1	none
CSCCC(N=CC1=C(O)CC(C)(C)CC1=O)C(=O)O (stereo not drawn)	Scp1 inh 73 | Scp1 confirm inactive | Scp-1 MG ctr inactive
COc1cccc2cc(C(=O)NCc3ccco3)c(=Nc3ccc(C(=O)O)cc3)oc12	Scp1 inh 56 | Scp1 confirm 32 | Scp-1 MG ctr inactive | Scp-1 Tm shift inactive
COc1ccc(C(CNS(=O)(=O)c2ccc(NC(C)=O)c(OC)c2)N2CCCCC2)cc1 (stereo not drawn)	Scp1 inh 50.2 | Scp1 confirm inactive | Scp-1 MG ctr inactive
CC(=O)OCCNc1cc(SCc2ccco2)c2nonc2c1[N+](=O)[O-]	none (no result: rCAG binder)
Cn1cccc1C(=O)N1CCN(S(=O)(=O)c2ccccc2F)CC1	none (no result: STEP inh, NadD inh, Scp1 inh, LMPTP inh)
